Rtt109 Vps75 – C. albicans Rtt109 histone acetyltransferase inhibition | Q5AAJ8 | purified Rtt109/Vps75, ThioGlo CoA-SH fluorescence, 4 h | inhibition, % at 34.9 µM | 330,000 compounds, 0.16% hits;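 active = inhibition of at least 50% in every replicate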
FAS TE block – FAS thioesterase (human) inhibition | recombinant FAS-TE, OMFH fluorogenic substrate, fluorescence endpoint | 360,000 compounds, 0.67% hits | P49327 | inhibition, % at 15 µM;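 active = compounds whose normalised, plate-corrected inhibition of enzyme fluorescence in the single-dose primary screen is 50% or more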;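 note: 0% = DMSO with enzyme and 100% = substrate without enzyme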
M18AAP inhibitor – PfM18AAP enzyme inhibition; inhibition, % at 7.35 µM; recombinant PfM18AAP, H-Glu-NHMec fluorogenic cleavage; 290,000 compounds, 1.2% hits;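 active = inhibition above the campaign mean inhibition over all tested compounds plus 3 SD, cut at about 28% in these data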;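 note: 0% = plate median of test compound wells and 100% = 2 mM ZnCl2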
HDAC3 inhib – inhibitors of human histone deacetylase 3 | O15379 | recombinant HDAC3, fluorogenic peptide/trypsin coupled, fluorescence | inhibition, % at 8.3 µM | 320,000 compounds, 0.15% hits | AID 2718; in the data active = inhibition above about 26%, passing the limit was not always enough
UCH37 inh – inhibitors of human deubiquitinating enzyme UCH37 | Q9Y5K5 | purified proteasome/UCH37, Ub-AMC cleavage fluorescence | inhibition, % (test concentration not listed) | 330,000 compounds, 0.33% hits;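 active = mean inhibition over replicate wells above about 20%, limit read from the data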;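 note: 0% = compound-free wells with enzyme and 100% = wells lacking proteasome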
Target sequence (Q9Y5K5 whole entry, looked up): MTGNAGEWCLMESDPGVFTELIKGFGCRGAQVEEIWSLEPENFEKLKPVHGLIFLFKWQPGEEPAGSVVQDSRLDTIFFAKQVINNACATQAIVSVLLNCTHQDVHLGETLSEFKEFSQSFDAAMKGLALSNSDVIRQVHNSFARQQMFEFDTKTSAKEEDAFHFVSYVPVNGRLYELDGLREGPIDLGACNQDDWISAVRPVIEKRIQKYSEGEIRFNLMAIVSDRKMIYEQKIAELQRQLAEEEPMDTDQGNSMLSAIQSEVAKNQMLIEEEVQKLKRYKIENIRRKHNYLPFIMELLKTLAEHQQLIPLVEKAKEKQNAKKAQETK
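system = Proteasome-associated human UCH37 deubiquitinase | amount = 0.15 nM proteasome as dispensed | medium = pH 7.4 Tris-HCl (50 mM) with ovalbumin, ATP-MgCl2, DTT | incubation = 30 min preincubation with enzyme, 25 min cleavage at room temperature | detection = AMC fluorescence 355/460 nm | read-out basis = percent inhibition | controls = no-proteasome and no-compound wells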
ALR H2O2 inh – inhibitors of human sulfhydryl oxidase ALR; inhibition, % (no concentration beside the values); P55789; 290,000 compounds, 3.8% hits; purified ALR, DTT oxidation, H2O2 HRP-luminol luminescence;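 active = mean replicate inhibition above about 79%, with every replicate also reaching it, limit read from the data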
Target sequence (P55789 whole entry, looked up): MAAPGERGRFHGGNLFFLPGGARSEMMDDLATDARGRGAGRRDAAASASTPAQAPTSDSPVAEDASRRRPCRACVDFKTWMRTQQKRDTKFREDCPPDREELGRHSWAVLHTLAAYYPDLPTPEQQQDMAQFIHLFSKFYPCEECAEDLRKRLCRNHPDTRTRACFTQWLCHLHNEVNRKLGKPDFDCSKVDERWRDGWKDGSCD
* marks the source's active call; other numbers are inactive results. Only some compounds are listed: those with a hit (about 4.6% of all), similar ones and a draw of the others.

What do the screens show for `Cc1oc(-c2ccc(Cl)cc2)nc1CN1CCCC(C(=O)NCc2cccnc2)C1` (stereo unspecified)?
Rtt109 Vps75: 7.2; FAS TE block: 1.3; M18AAP inhibitor: -1.1; HDAC3 inhib: 4.9; UCH37 inh: 5.6; ALR H2O2 inh: -1.6

What do the screens show for `CCOc1cc(/C=N/NC(=O)C(=O)N2CCCC2)ccc1O`?
Rtt109 Vps75: -0.3; FAS TE block: -2.7; M18AAP inhibitor: 9.6; HDAC3 inhib: -3.0; ALR H2O2 inh: 98.8*

Results for CCN1CCN(c2nc3c(C)cccn3c(=O)c2/C=C(\C#N)S(=O)(=O)c2ccccc2)CC1 ?
Rtt109 Vps75: 8.2; FAS TE block: 8.7; M18AAP inhibitor: 4.6; HDAC3 inhib: 8.0; UCH37 inh: 0.7; ALR H2O2 inh: -16.0

How did CC(=NOC(=O)c1ccc(C(F)(F)F)cc1)c1oc(C)nc1C do in these assays?
UCH37 inh: 4.7

How did CCC(=NNC(=O)Nc1ccccc1)c1ccccc1 do in these assays?
UCH37 inh: 1.3

What do the screens show for `CN1C(=O)C(O)(CC(=O)/C=C/c2ccco2)c2ccccc21` (stereo unspecified)?
Rtt109 Vps75: -6.6; FAS TE block: -6.5; M18AAP inhibitor: 4.1; HDAC3 inhib: 6.7; UCH37 inh: 4.6; ALR H2O2 inh: 3.1

Results for ON=Cc1ccccc1Oc1ccc(Cl)cc1 ?
UCH37 inh: 1.0

Results for Cc1[nH]c(=O)[nH]c(=O)c1C=NNC(=O)[C@H](C)N ?
UCH37 inh: -0.5

Results for COc1ccc(C=c2sc3nc(-c4ccccc4)c(-c4ccccc4)n3c2=O)cc1OC ?
UCH37 inh: 6.8

Results for CCc1ccc(NC(=O)CSc2nc(O)cc(=O)n2C2CCCC2)cc1 ?
Rtt109 Vps75: -5.0; FAS TE block: -0.6; M18AAP inhibitor: 2.3; HDAC3 inhib: -6.2; UCH37 inh: 9.7; ALR H2O2 inh: 99.3*

How did COc1cc(C=NNC(=O)c2ccncc2)ccc1OC(=O)c1ccco1 do in these assays?
UCH37 inh: 5.2

Results for [S-]C(=Nc1ccc(Cl)cc1)N[n+]1ccccc1 ?
Rtt109 Vps75: 0.2; FAS TE block: -7.6; M18AAP inhibitor: 7.2; HDAC3 inhib: -1.1; UCH37 inh: 1.3; ALR H2O2 inh: 5.9

What do the screens show for `Cc1cnn(-c2cc(NN=Cc3ccc(F)cc3)ncn2)c1`?
UCH37 inh: 5.0

How did O=C(NN=Cc1cc([N+](=O)[O-])ccc1O)C1C2CCCCC21 (stereo unspecified) do in these assays?
UCH37 inh: 2.3

Results for O=C(Nc1ccon1)c1cc(-c2ccccc2)nc2ccccc12 ?
Rtt109 Vps75: 8.3; FAS TE block: -1.2; M18AAP inhibitor: -6.1; HDAC3 inhib: -0.7; UCH37 inh: -5.2; ALR H2O2 inh: -2.3

What do the screens show for `Cc1ccc(CNc2ccc(CNc3ncn[nH]3)cc2)cc1`?
Rtt109 Vps75: -9.4; FAS TE block: -8.1; M18AAP inhibitor: 26.9; HDAC3 inhib: 2.4; UCH37 inh: 0.1; ALR H2O2 inh: -21.4

What do the screens show for `O=C(Nc1cccc(Cl)c1N1CCOCC1)c1cccs1`?
Rtt109 Vps75: 3.5; FAS TE block: 11.4; M18AAP inhibitor: 1.4; HDAC3 inhib: -2.8; UCH37 inh: 1.5; ALR H2O2 inh: 90.8*

What do the screens show for `Cc1occc1C(=O)N/N=C/C=C/c1ccc(N(C)C)cc1`?
Rtt109 Vps75: -140.5; FAS TE block: -4.0; M18AAP inhibitor: -4.7; HDAC3 inhib: 12.3; ALR H2O2 inh: 99.3*

Results for CC(=O)NC1C(=O)N=C(SCC(=O)Nc2sc3c(c2C#N)CCCCCC3)NC1=O (stereo unspecified) ?
Rtt109 Vps75: 10.2; FAS TE block: -8.1; M18AAP inhibitor: 10.0; HDAC3 inhib: -2.0; UCH37 inh: 6.9; ALR H2O2 inh: 98.9*

Results for O=C(O)c1ccccc1NS(=O)(=O)c1ccc(NN=Cc2ccc(O)c(O)c2)c([N+](=O)[O-])c1 ?
UCH37 inh: 18.4

Results for Cc1nn(-c2ccccc2)c(Cl)c1C=NNC(=O)CNC(=O)c1ccccc1Cl ?
UCH37 inh: 5.4

Results for COc1cc(S(=O)(=O)N2CCOCC2)ccc1NC(=O)CSc1nnc(N)s1 ?
Rtt109 Vps75: -23.9; FAS TE block: -6.2; M18AAP inhibitor: 5.7; HDAC3 inhib: -0.3; UCH37 inh: 29.8*; ALR H2O2 inh: -5.7

How did CCCn1c(/N=C/c2ccccc2O)nc2ccccc21 do in these assays?
Rtt109 Vps75: 3.9; FAS TE block: -2.7; M18AAP inhibitor: -7.5; HDAC3 inhib: -1.3; ALR H2O2 inh: -6.0

How did C/C(=N\NC(=O)CN1CCN(S(=O)(=O)c2ccc(C)cc2)CC1)c1ccc(O)cc1 do in these assays?
Rtt109 Vps75: 2.1; FAS TE block: 4.6; M18AAP inhibitor: -0.4; HDAC3 inhib: 2.3; ALR H2O2 inh: 99.1*

How did COc1ccc2c(c1)[C@H]1[C@H](CO2)[C@H](c2ccccc2)[C@]2(C)C(=O)Nc3cc(C)ccc3C(=O)N12 do in these assays?
Rtt109 Vps75: 7.9; FAS TE block: 36.4; HDAC3 inhib: 7.5; ALR H2O2 inh: -2.3

What do the screens show for `Cc1nn(-c2ccccc2)c(C)c1-c1cc(C(=O)N/N=C/c2ccc(O)cc2)[nH]n1`?
Rtt109 Vps75: 2.5; FAS TE block: -2.4; M18AAP inhibitor: 5.3; HDAC3 inhib: 13.7; ALR H2O2 inh: 96.8*

Results for Cn1cc(SCC(=O)NCC2CCCO2)c2ccccc21 (stereo unspecified) ?
Rtt109 Vps75: -12.3; FAS TE block: -7.4; UCH37 inh: 5.1; ALR H2O2 inh: 97.4*

What do the screens show for `COc1ccccc1NCC(=O)NN=C(C)c1ccc(Br)s1`?
UCH37 inh: 3.4

What do the screens show for `CCC(=O)c1ccc2c(c1)N(CCCN(C)C)c1ccccc1S2`?
Rtt109 Vps75: 6.9; FAS TE block: 1.7; HDAC3 inhib: -2.4; UCH37 inh: 2.3; ALR H2O2 inh: 98.2*

Results for CCOC(=O)CSc1nc2sc3c(c2c(=O)n1-c1ccccc1)CCN(C(C)C)C3 ?
Rtt109 Vps75: -5.8; FAS TE block: -12.3; M18AAP inhibitor: -3.1; HDAC3 inhib: 0.0; UCH37 inh: -170.2; ALR H2O2 inh: 99.6*

How did COCCCNC(=O)CSc1c2c(nc3ccc(Cl)cc13)CCCC2 do in these assays?
Rtt109 Vps75: -99.5; FAS TE block: -5.6; M18AAP inhibitor: -6.8; HDAC3 inhib: -1.6; UCH37 inh: 4.6; ALR H2O2 inh: 98.5*

Results for Cc1cc(C)c(NC(=O)CSc2nc3c(c(=O)n2C)SC(C)C3)c(C)c1 (stereo unspecified) ?
Rtt109 Vps75: 1.4; FAS TE block: -0.2; M18AAP inhibitor: -9.5; HDAC3 inhib: -1.9; UCH37 inh: 6.7; ALR H2O2 inh: -8.6

How did O=C1Nc2ccccc2C1(O)CC(=NO)c1ccccc1 (stereo unspecified) do in these assays?
UCH37 inh: 2.9

How did ONC(=Nc1ccc(Cl)cc1)c1ccc(Cl)cc1 do in these assays?
Rtt109 Vps75: 15.9; FAS TE block: -6.4; M18AAP inhibitor: 9.5; HDAC3 inhib: 6.5; UCH37 inh: 1.1; ALR H2O2 inh: 78.1*

What do the screens show for `COc1ccc(N2C(=O)CSC2c2ccccc2[N+](=O)[O-])cc1` (stereo unspecified)?
Rtt109 Vps75: -4.2; FAS TE block: -1.8; M18AAP inhibitor: -3.1; HDAC3 inhib: -1.0; UCH37 inh: 2.8; ALR H2O2 inh: 98.7*

What do the screens show for `CS/C(=C\[N+](=O)[O-])Nc1ccccc1`?
Rtt109 Vps75: 1.4; FAS TE block: -8.5; M18AAP inhibitor: 4.1; HDAC3 inhib: 2.5; UCH37 inh: 4.7; ALR H2O2 inh: 79.9*

High-throughput results: PubChem BioAssay, several laboratories
